These results are taken from ChEMBL document CHEMBL4325897, “Discovery, synthesis of novel fusidic acid derivatives possessed amino-terminal groups at the 3-hydroxyl position with anticancer activity” (Eur J Med Chem, 2019).

Molecules are shown by their SMILES. pIC50: −log10 of the molar value. Values after ≈ are worked out from the molar mass of the structure shown. Active and inactive are the calls of the source. No cut-off for these calls is given here.

Data set [1] has as its system HeLa. In words: Cytotoxicity against human HeLa cells assessed as cell viability at 5 uM after 72 hrs by MTT assay relative to control. Type of data set: functional. Conditions: read-out: Activity. In outline: (§1)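 Cells grown in DMEM with 10% heat-inactivated FCS and penicillin/streptomycin at 37 °C, 5% CO2, and used in log phase. Seeded in 96-well plates and exposed to compounds at 5 μM and 1.5 μM for 72 h. MTT added, formazan dissolved in DMSO, OD read at 570 nm, and survival rate calculated. Average of at least three independent experiments.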
For orientation: Formazan colour is commonly taken as a measure of viable cells.

Data set [2] deals with HeLa. Briefly: Cytotoxicity against human HeLa cells assessed as cell viability at 1.5 uM after 72 hrs by MTT assay relative to control. Format: functional. Conditions: read-out: Activity. In outline:
as §1

Data set [3] in a line: Cytotoxicity against human KBV cells assessed as cell viability at 5 uM after 72 hrs by MTT assay relative to control. Conditions: read-out: Activity. Format: functional. In outline:
as §1

Data set [4] is described as follows: Cytotoxicity against human KBV cells assessed as cell viability at 1.5 uM after 72 hrs by MTT assay relative to control. Type of data set: functional. Conditions: read-out: Activity. An outline of the steps: as §1
Data set [5] relates to U-87 MG. In words: Cytotoxicity against human U87 cells assessed as cell viability at 5 uM after 72 hrs by MTT assay relative to control. Type of data set: functional, U-87MG ATCC. Conditions: read-out: Activity. An outline of the steps: as §1
Data set [6] relates to U-87 MG. In words: Cytotoxicity against human U87 cells assessed as cell viability at 1.5 uM after 72 hrs by MTT assay relative to control. The settings on record: read-out: Activity. Format: functional, U-87MG ATCC. An outline of the steps:
as §1

In data set [7] the test system is MKN-45. Briefly: Cytotoxicity against human MKN45 cells assessed as cell viability at 5 uM after 72 hrs by MTT assay relative to control. The settings on record: MKN-45, 72 h, read-out: Activity. Format: functional. In outline:
as §1

The test system of data set [8] is MKN-45. Briefly: Cytotoxicity against human MKN45 cells assessed as cell viability at 1.5 uM after 72 hrs by MTT assay relative to control. Type of data set: functional. Conditions: MKN-45, 72 h, read-out: Activity. In outline:
as §1

Data set [9] in a line: Cytotoxicity against HEK293 cells assessed as reduction in cell viability after 72 hrs by MTT assay. Type of data set: cell-based. The settings on record: human.
For another data set, the system named is Staphylococcus aureus. Briefly: Antibacterial activity against Staphylococcus aureus. Format: functional.
Data set [10] has as its system HeLa. Briefly: Cytotoxicity against human HeLa cells assessed as reduction in cell viability after 72 hrs by MTT assay. Format: functional, cell-based.
Data set [11] relates to U-87 MG. Briefly: Cytotoxicity against human U87 cells assessed as reduction in cell viability after 72 hrs by MTT assay. Type of data set: functional, cell-based, U-87MG ATCC.
The nature of data set [12]: Cytotoxicity against human JHH7 cells assessed as reduction in cell viability after 72 hrs by MTT assay. Type of data set: functional, cell-based. Conditions: JHH7, 72 h.
A short description of data set [13]: Cytotoxicity against human KBV cells assessed as reduction in cell viability after 72 hrs by MTT assay. Format: functional, cell-based.
Data set [14] relates to MKN-45. Briefly: Cytotoxicity against human MKN45 cells assessed as reduction in cell viability after 72 hrs by MTT assay. Type of data set: functional, cell-based. Conditions: MKN-45, 72 h.
Data set [15] concerns HeLa. Briefly: Induction of apoptosis in human HeLa cells assessed as increase in early apoptotic cells at 2 uM after 24 hrs by TUNEL staining based fluorescence microscopic analysis. Type of data set: functional, cell-based. An outline of the steps:
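HeLa cells seeded at 2×10^4 cells/well on cover slips and grown 24 h, then treated at 2 μM for 24 h. Fixed, permeabilized, and incubated with TUNEL reaction mixture (labeling enzyme plus labeled dUTP) at 37 °C for 1 h. DAPI counterstain, and TUNEL-positive cells viewed by fluorescence microscopy.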

The subject of data set [16] is HeLa. In words: Induction of apoptosis in human HeLa cells assessed as increase in ratio of sub-G0 to G1 phase at 5 uM after 48 to 72 hrs by propidium iodide staining based FACS analysis. Type of data set: functional, cell-based.
Data set [17] deals with HeLa. Briefly: Inhibition of protein synthesis in human HeLa cells assessed as decrease in puromycin-incorporated neo-synthesized proteins at 5 uM preincubated for 2 hrs followed by puromycin addition and measured after 10 mins by chemiluminescence assay. Type of data set: functional, cell-based. In outline: (§2)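 HeLa cells at 70-80% confluence treated with compound for 2 h (range 1-10 μM), then pulsed with 10 μg/mL puromycin for 10 min. After ice-cold PBS washes, lysates run on SDS-PAGE and immunoblotted with anti-puromycin antibody (1:100, overnight, 4 °C) and HRP anti-mouse IgG. Read by enhanced chemiluminescence.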

Data set [18] has as its system HeLa. In words: Inhibition of protein synthesis in human HeLa cells assessed as decrease in puromycin-incorporated neo-synthesized proteins preincubated for 2 hrs followed by puromycin addition and measured after 10 mins by chemiluminescence assay. Type of data set: functional, cell-based. An outline of the steps: as §2
Data set [19] deals with HeLa. Briefly: Antitumor activity against human HeLa cells xenografted in BALB/c mouse assessed as tumor growth inhibition at 25 mg/kg, ig bid measured every 3 days relative to control. Type of data set: functional. Conditions: po, 72 h, read-out: TGI. For orientation: In xenograft studies the graft and the host belong to different species.
For data set [20], the system named is HeLa. In words: Antitumor activity against human HeLa cells xenografted in BALB/c mouse assessed as tumor growth inhibition at 50 mg/kg, ig bid measured every 3 days relative to control. Format: functional. The settings on record: po, 72 h, read-out: TGI.
Data set [21] can be described thus: Toxicity in BALB/c mouse xenografted with human HeLa cells assessed as body weight at 25 mg/kg, ig bid measured every 3 days (reference value: 21.2 +/- 1.5 g). Format: organism-based. Conditions: in vivo, po, 72 h.
A short description of data set [22]: Toxicity in BALB/c mouse xenografted with human HeLa cells assessed as body weight at 50 mg/kg, ig bid measured every 3 days (reference value: 21.2 +/- 1.5 g). Format: organism-based. Conditions: in vivo, po, 72 h.

Consider `CC(=O)O[C@H]1C[C@@]2(C)[C@@H](C[C@@H](O)[C@H]3[C@@]4(C)CC[C@@H](OC(=O)CN)[C@@H](C)[C@@H]4CC[C@@]32C)/C1=C(\CCC=C(C)C)C(=O)OCc1ccccc1`, for which the viability at 5 µM with HeLa [1] was found to be 96%; in data set [3] it was 28%; with U-87 MG [5] it was 41%; in the data set with MKN-45 [7], 93%. Further, the viability at 1.5 µM in the data set on HeLa [2] was 100%; in [4] it was 97%; in the data set on U-87 MG [6] it was 94%; in the data set with MKN-45 [8], 95%. In addition, in data set [9], the CC50 at 72 h was 10.8 µg/mL (≈ 16.3 µM). The MIC against Staphylococcus aureus was more than 32 µg/mL.
With `CC(=O)O[C@H]1C[C@@]2(C)[C@@H](C[C@@H](O)[C@H]3[C@@]4(C)CC[C@@H](OC(=O)c5ccccc5C(=O)O)[C@@H](C)[C@@H]4CC[C@@]32C)/C1=C(\CCC=C(C)C)C(=O)OCc1ccccc1`, the viability at 5 µM in the data set with HeLa [1] turned out to be 68%; in [3], 81%; in the data set on U-87 MG [5] it was 85%; with MKN-45 [7], 76%. In addition, the viability at 1.5 µM in the data set with HeLa [2] came out at 89%; in [4], 78%; with U-87 MG [6], 81%; in the data set on MKN-45 [8] it was 78%. In [9], the CC50 at 72 h was found to be 20.6 µg/mL (≈ 27.3 µM). The compound also came in with an MIC against Staphylococcus aureus of 32 µg/mL (≈ 42.4 µM).
Regarding `CC(=O)O[C@H]1C[C@@]2(C)[C@@H](C[C@@H](O)[C@H]3[C@@]4(C)CC[C@@H](O)[C@@H](C)[C@@H]4CC[C@@]32C)/C1=C(\CCC=C(C)C)C(=O)O` [FUSIDIC ACID], the viability at 5 µM in the data set on HeLa [1] is 73%; in [3], 67%; in the data set with U-87 MG [5], 87%; in the data set with MKN-45 [7], 83%. The viability at 1.5 µM was determined as 70% in the data set with HeLa [2], 71% in data set [4], 92% in the data set with U-87 MG [6] and 80% with MKN-45 [8]. For the same compound, the CC50 at 72 h in [9] is more than 32 µg/mL. Further, the pIC50 (in the data set with HeLa [10]; in the data set on U-87 MG [11]; in data set [12]; in data set [13]; in the data set with MKN-45 [14]) was less than 4.00 each time. The outcome in the data set on HeLa [15] and with HeLa [16] was inactive. The inhibition result in the data set with HeLa [17] is “inactive”. The compound further registered an MIC against Staphylococcus aureus not above 0.25 µg/mL.
Take `CC(=O)O[C@H]1C[C@@]2(C)[C@@H](C[C@@H](O)[C@H]3[C@@]4(C)CC[C@@H](OC(=O)CCN)[C@@H](C)[C@@H]4CC[C@@]32C)/C1=C(\CCC=C(C)C)C(=O)OCc1ccccc1`: the viability at 5 µM is 13% in the data set with HeLa [1], 12% in data set [3], 9% with U-87 MG [5] and 5% with MKN-45 [7]. The viability at 1.5 µM in the data set with HeLa [2] came out at 32%; in data set [4] it was 14%; in the data set on U-87 MG [6], 10%; in the data set with MKN-45 [8] it was 23%. For the same compound, the pIC50 in the data set with HeLa [10] is 5.45; with U-87 MG [11], 5.62; in data set [12] it was 5.50; in data set [13], 5.90; with MKN-45 [14], 5.89. For the same compound, the result in the data set on HeLa [15] and in the data set with HeLa [16] was Active. For the same compound, the inhibition result with HeLa [18] was “Dose-dependent effect”. In the data set on HeLa [19], the inhibition in vivo at 25 mg/kg is 35.4%. In addition, the inhibition in vivo at 50 mg/kg in the data set on HeLa [20] amounted to 45.5%. Besides, the Activity in data set [21] was determined as 20.4 g; in data set [22], 20.5 g.
For the compound `CC(=O)O[C@H]1C[C@@]2(C)[C@@H](C[C@@H](O)[C@H]3[C@@]4(C)CC[C@@H](OC(=O)CCC(=O)O)[C@@H](C)[C@@H]4CC[C@@]32C)/C1=C(\CCC=C(C)C)C(=O)OCc1ccccc1`, the viability at 5 µM in the data set on HeLa [1] worked out at 69%; in data set [3], 66%; in the data set on U-87 MG [5] it was 84%; in the data set on MKN-45 [7], 76%. For the same compound, the viability at 1.5 µM worked out at 83% in the data set on HeLa [2], 72% in data set [4], 86% in the data set with U-87 MG [6] and 74% with MKN-45 [8].
Take `CC(=O)O[C@H]1C[C@@]2(C)[C@@H](C[C@@H](O)[C@H]3[C@@]4(C)CC[C@@H](OC(=O)c5ccccc5C(=O)n5ccnc5)[C@@H](C)[C@@H]4CC[C@@]32C)/C1=C(\CCC=C(C)C)C(=O)OCc1ccccc1`: the viability at 5 µM is 63% in the data set on HeLa [1], 69% in data set [3], 77% in the data set with U-87 MG [5] and 92% in the data set with MKN-45 [7]. The viability at 1.5 µM in the data set on HeLa [2] stood at 84%; in data set [4] it was 81%; with U-87 MG [6], 85%; with MKN-45 [8], 103%.
`CC(=O)O[C@H]1C[C@@]2(C)[C@@H](C[C@@H](O)[C@H]3[C@@]4(C)CC[C@@H](OC(=O)c5ccccc5C(=O)N5CCOCC5)[C@@H](C)[C@@H]4CC[C@@]32C)/C1=C(\CCC=C(C)C)C(=O)OCc1ccccc1`: the viability at 5 µM turned out to be 60% with HeLa [1], 66% in [3], 77% in the data set on U-87 MG [5] and 92% in the data set with MKN-45 [7]. Further, the viability at 1.5 µM worked out at 76% in the data set on HeLa [2], 81% in data set [4], 86% in the data set on U-87 MG [6] and 104% with MKN-45 [8].

What is called CC50 is the concentration giving 50% cytotoxicity. A word on the MIC: it is the lowest concentration found to suppress growth. Low readings indicate greater potency, high ones weaker potency. The term pIC50 denotes −log10 of the IC50, conventionally taken in molar units.
